We go through four molecules from ChEMBL document CHEMBL3045897, “Bioactivity of compounds from Acmella oleracea against Tuta absoluta (Meyrick) (Lepidoptera: Gelechiidae) and selectivity to two non-target species” (Pest Manag Sci, 2012).

For data set [1], the system named is Tetragonisca angustula. Nature of the data set: Contact toxicity against adult Tetragonisca angustula assessed as mortality after 24 hr. It is filed as organism-based. As to conditions: in vivo, topical_or_ocular. Put shortly: (§1)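 Topical application of 0.5 µL test solution in acetone per insect; controls got 0.5 µL acetone alone. Insects were held singly with food in small petri dishes at 25 ± 0.5 °C, 75±5% RH and a 12 h photoperiod. Mortality (dead or motionless insects) was scored at 24 h.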

Data set [2] concerns Solenopsis saevissima. Kind of data set: Contact toxicity against adult Solenopsis saevissima assessed as mortality after 24 hr. It is filed as organism-based. As to conditions: in vivo, topical_or_ocular. Put shortly: as §1
Data set [3] relates to Tuta absoluta. Kind of data set: Contact toxicity against second-instar larvae of Tuta absoluta assessed as mortality after 24 hr. It is filed as functional. Put shortly:
as §1

Data set [4] in a line: Contact toxicity against adult Tetragonisca angustula assessed as mortality at contact LD80 for second-instar larvae of Tuta absoluta measured after 24 hr. It counts as organism-based. As to conditions: in vivo, topical or ocular.
Data set [5] in a line: Selectivity ratio of LD50 for adult Solenopsis saevissima to LD50 for second-instar larvae of Tuta absoluta. Summed up:
(§2)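 Test solutions in acetone were applied topically at 0.5 µL per insect, with acetone alone as control. Insects were then held individually in petri dishes with food at 25 ± 0.5 °C, 75±5% RH and a 12 h photoperiod. Mortality (dead or motionless) was scored at 24 h. LD50 values came from probit analysis of dose–mortality data for each species, and SLR50 was computed from these LD50 values.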

The nature of data set [6]: Contact toxicity against adult Solenopsis saevissima assessed as mortality at contact LD80 for second-instar larvae of Tuta absoluta measured after 24 hr. It counts as organism-based. As to conditions: in vivo, topical or ocular.
Data set [7] in a line: Selectivity ratio of LD50 for adult Tetragonisca angustula to LD50 for second-instar larvae of Tuta absoluta. Put shortly: as §2
Data set [8] relates to Tuta absoluta. Kind of data set: Ratio of permethrin LD50 to compound LD50 for second-instar larvae of Tuta absoluta assessed as mortality after 24 hr. It is filed as functional.

For `C#CC#CCCCC/C=C/C(=O)NCC(C)C`, the LD80 in data set [1] came out at 2.02 µg/mg; in data set [2], 2.22 µg/mg.
Consider `C#CC#CCCCC/C=C/C(=O)NC[C@H](C)CC`, for which the LD50 in data set [3] was 0.81 µg/mg; in data set [1] it was 1.1 µg/mg; in data set [2], 1.33 µg/mg. Also, the results for the LD80 in data set [3], in data set [1] and in data set [2] were 1.76 µg/mg, 2.26 µg/mg and 4.4 µg/mg, respectively. The mortality at 24 h in data set [4] stood at 59%; in data set [6], 55%. The Ratio was determined as 1.64 in data set [5] and 1.35 in data set [7].
For the molecule `CC1(C)C(C=C(Cl)Cl)C1C(=O)OCc1cccc(Oc2ccccc2)c1` (stereo not drawn) [PERMETHRIN], the LD50 in data set [3] turned out to be 0.71 µg/mg; in data set [1], 0.0003 µg/mg; in data set [2] it was 0.046 µg/mg. In addition, the values for the LD80 in data set [3], in data set [1] and in data set [2] were 2.57 µg/mg, 0.002 µg/mg and 1.458 µg/mg, respectively. The mortality at 24 h in data set [4] and in data set [6] was 100% in each case. The results for the Ratio in data set [5] and in data set [7] were 0.00042 and 0.065, respectively.
As to `C/C=C/C=C\CC/C=C/C(=O)NCC(C)C` [Spilanthol], the LD50 in data set [3] was 0.13 µg/mg; in data set [1], 0.35 µg/mg; in data set [2] it was 0.18 µg/mg. Also, the LD80 was determined as 0.56 µg/mg in data set [3], 0.81 µg/mg in data set [1] and 1.12 µg/mg in data set [2]. Further, the mortality at 24 h stood at 58% in data set [4] and 68% in data set [6]. In addition, the Ratio in data set [5] was 1.38; in data set [8] it was 5; in data set [7] it was 2.69.
